Measurements: ChEMBL document CHEMBL4024779, “Novel Terminal Bipheny-Based Diapophytoene Desaturases (CrtN) Inhibitors as Anti-MRSA/VISR/LRSA Agents with Reduced hERG Activity” (J Med Chem, 2018)
Positions count from the first letter of the chain named. Activity calls are given as the source filed them. The calls are words filed in the database; no cut-off is given here.

Legend:
Cytochrome P450 3A4 = Cytochrome P450 3A4 (Homo sapiens, UniProt P08684); assay: Inhibition of CYP3A4 in human liver microsomes using midazolam as substrate upto 10 uM after 5 mins in presence of NADPH by LC-MS/MS analysis; type: ADME
[1] = Tmax in Sprague-Dawley rat at 5 mg/kg, iv administered as single dose by LC-MS/MS analysis; type: ADME, organism-based; settings: in vivo
[2] = Clearance in Sprague-Dawley rat at 5 mg/kg, iv administered as single dose by LC-MS/MS analysis; type: ADME, organism-based; settings: in vivo
[3] = Half life in Sprague-Dawley rat at 5 mg/kg, iv administered as single dose by LC-MS/MS analysis; type: ADME, organism-based; settings: in vivo
[4] = Oral bioavailability in Sprague-Dawley rat at 10 mg/kg administered as single dose by LC-MS/MS analysis; type: ADME, organism-based; settings: in vivo
[5] = Clearance in mouse at 2 mg/kg, iv administered as single dose by LC-MS/MS analysis; type: ADME, organism-based; settings: in vivo
[6] = Half life in mouse at 2 mg/kg, iv administered as single dose by LC-MS/MS analysis; type: ADME, organism-based; settings: in vivo
[7] = Half life in mouse at 10 mg/kg, po administered as single dose by LC-MS/MS analysis; type: ADME, organism-based; settings: in vivo
Staphylococcus aureus [8] = assay: In vivo anti-virulence activity against Staphylococcus aureus Newman in mouse lethal infection model assessed as host survival rate at 0.1 mg bid for 3.5 days administered intraperitoneally 6 hrs post infection and measured on day 8; type: functional
Procedure, shortened: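 In a lethal sepsis model, mice (n=15) were challenged with 2 × 10^8 CFU S. aureus Newman. Animal survival was recorded daily through day 8.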

[9] = Inhibition of CrtN in methicillin-resistant Staphylococcus aureus NRS108 assessed as reduction in staphyloxanthin levels after 48 hrs by spectrophotometric method-based pigment inhibition assay
[10] = Inhibition of CrtN in methicillin-resistant Staphylococcus aureus LRSA205 assessed as reduction in staphyloxanthin levels after 48 hrs by spectrophotometric method-based pigment inhibition assay
Staphylococcus aureus [11] = assay: In vivo anti-virulence activity against methicillin-resistant Staphylococcus aureus LRSA56 infected in BALB/c mouse model assessed as reduction in bacterial load in heart at 0.1 mg bid for 3.5 days administered intraperitoneally 6 hrs post infection by serial dilution method relative to control; type: functional; parameters: scale not given: the % may be the effect or the level left
Procedure, shortened: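 Mice were infected by retro-orbital injection with LRSA56 (5.0 × 10^7 CFU) or LRSA202 (7.0 × 10^7 CFU). Compound was given intraperitoneally 6 h after infection. […] Log10 CFU was counted in kidneys and hearts, with groups compared by two-tailed Mann-Whitney test.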

Staphylococcus aureus [12] = assay: In vivo anti-virulence activity against Staphylococcus aureus Newman infected in BALB/c mouse model assessed as reduction in bacterial load in kidney at 0.4 mg bid for 3.5 days administered orally 6 hrs post infection by serial dilution method relative to control; type: functional; parameters: scale not given: the % may be the effect or the level left
Procedure, shortened: (§1)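 Mice got 3.1 × 10^7 CFU S. aureus Newman by retro-orbital injection. Oral compound was given b.i.d. for 3.5 d, starting 6 h after infection. […] Log10 CFU was counted per kidney and per heart.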

Staphylococcus aureus [13] = assay: In vivo anti-virulence activity against Staphylococcus aureus Newman infected in BALB/c mouse model assessed as reduction in bacterial load in kidney at 0.2 mg bid for 3.5 days administered orally 6 hrs post infection by serial dilution method relative to control; type: functional; parameters: scale not given: the % may be the effect or the level left; procedure, shortened: as §1
Staphylococcus aureus [14] = assay: In vivo anti-virulence activity against Staphylococcus aureus Newman infected in BALB/c mouse model assessed as reduction in bacterial load in heart at 0.2 mg bid for 3.5 days administered orally 6 hrs post infection by serial dilution method relative to control; type: functional, organism-based; procedure, shortened: as §1
Staphylococcus aureus [15] = assay: In vivo anti-virulence activity against Staphylococcus aureus Newman infected in BALB/c mouse model assessed as reduction in bacterial load in heart at 0.1 mg bid for 3.5 days administered orally 6 hrs post infection by serial dilution method relative to control; type: functional, organism-based; procedure, shortened: as §1
Rattus norvegicus = assay: Toxicity in Sprague-Dawley rat at 60 to 1000 mg/kg, po administered as single dose assessed as changes in food consumption measured during 2 weeks post administration; type: organism-based; settings: in vivo, 336 h
Procedure, shortened: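 Rats, 30 in total, randomised into three groups. Each received a single oral dose of 60, 250 or 1000 mg/kg on day 1. Poisoning symptoms, mortality, behaviour, water and food consumption and body weight monitored immediately and over 2 weeks.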

[16] = target: T1, 4,4'-diapophytoene desaturase (4,4'-diaponeurosporene-forming) (Staphylococcus aureus (strain MW2)) (UniProt Q8NUQ6); settings: Staphylococcus aureus subsp. aureus MW2; USA400; 1 uM
T1 sequence (whole entry): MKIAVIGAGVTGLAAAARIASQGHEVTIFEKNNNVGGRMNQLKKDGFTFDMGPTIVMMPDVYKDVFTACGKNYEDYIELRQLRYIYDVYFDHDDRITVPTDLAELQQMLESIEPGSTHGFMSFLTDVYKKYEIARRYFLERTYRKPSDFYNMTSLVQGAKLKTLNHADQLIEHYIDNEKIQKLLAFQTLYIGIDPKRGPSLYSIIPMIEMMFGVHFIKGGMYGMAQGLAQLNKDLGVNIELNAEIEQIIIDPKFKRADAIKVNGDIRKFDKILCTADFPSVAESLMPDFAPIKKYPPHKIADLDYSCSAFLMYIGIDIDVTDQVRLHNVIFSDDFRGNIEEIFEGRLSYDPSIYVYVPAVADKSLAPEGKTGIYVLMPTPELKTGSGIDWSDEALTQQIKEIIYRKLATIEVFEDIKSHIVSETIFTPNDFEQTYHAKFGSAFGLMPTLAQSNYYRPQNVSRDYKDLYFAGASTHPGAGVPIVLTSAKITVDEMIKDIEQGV

[17] = target: T2, 4,4'-diapophytoene desaturase (4,4'-diaponeurosporene-forming) (Staphylococcus aureus (strain USA300)) (UniProt Q2FDU6); settings: Staphylococcus aureus LAC, 1 uM
T2 sequence (whole entry): T1 sequence (whole entry) with Q500R

Cytochrome P450 3A4, sequence (P08684 whole entry): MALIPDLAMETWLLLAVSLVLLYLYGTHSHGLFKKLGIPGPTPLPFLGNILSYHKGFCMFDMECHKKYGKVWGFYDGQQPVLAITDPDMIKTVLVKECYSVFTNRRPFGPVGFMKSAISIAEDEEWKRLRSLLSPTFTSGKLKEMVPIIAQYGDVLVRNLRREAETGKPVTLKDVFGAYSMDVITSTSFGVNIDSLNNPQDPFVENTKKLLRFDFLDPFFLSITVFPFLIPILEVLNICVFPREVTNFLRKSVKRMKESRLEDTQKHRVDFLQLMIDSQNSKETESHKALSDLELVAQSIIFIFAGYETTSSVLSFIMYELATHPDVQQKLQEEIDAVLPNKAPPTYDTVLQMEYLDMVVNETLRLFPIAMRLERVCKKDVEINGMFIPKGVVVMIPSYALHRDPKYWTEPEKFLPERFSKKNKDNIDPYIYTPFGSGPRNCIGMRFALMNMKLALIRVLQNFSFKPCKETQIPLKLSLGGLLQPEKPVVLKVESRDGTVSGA

## CN(C/C=C/c1ccc(-c2ccccc2)cc1)Cc1coc2ccccc12.Cl
Cytochrome P450 3A4
  IC50: > 10000 nM
[1]
  Tmax: 4.8 min
[2]
  clearance: 29.2 mL/min/kg
[3]
  half-life: 2.46 h
[4]
  bioavailability: 16.3%
[5]
  clearance: 30.7 mL/min/kg
[6]
  half-life: 2.05 h
[7]
  half-life: 3.35 h
Staphylococcus aureus [8]
  Survival: >70%
[9]
  IC50: 5.6 nM
[10]
  IC50: 10.5 nM
Staphylococcus aureus [11]
  Activity: >81.4%
Staphylococcus aureus [12]
  Activity: 90%
Staphylococcus aureus [13]
  Activity: 90%
Staphylococcus aureus [14]
  Activity: inactive
Staphylococcus aureus [15]
  Activity: inactive
Rattus norvegicus
  Activity: Non-Toxic
[16]
  Survival: 1%
[17]
  Survival: 0.7%
